From ChEMBL document CHEMBL1125548, “Synthesis and pharmacological studies of N-substituted 6-[(2-aminoethyl)amino]-1,3-dimethyl-2,4(1H,3H)-pyrimidinediones, novel class III antiarrhythmic agents” (1992)

What was measured:
Canis familiaris [1] = experiment: The percentage change of the duration of action potential at 75% repolarization was measured before and after the administration at 1.0 ug/mL; format: functional, Canis lupus familiaris
Summary of the method: (§1)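 Canine right-ventricular Purkinje fibers (mongrel dogs 7–11 kg, thiopental-anesthetized) superfused with Tyrode's (pH 7.5, 36 °C, gassed 95% O2/5% CO2). Compounds diluted from 1 mM water stock and added cumulatively. Readings taken 20 min after solution exchange. Result given as percent change in action potential duration.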

Canis familiaris [2] = experiment: The percentage change of the duration of action potential at 75% repolarization was measured before and after the administration at 3.0 ug/mL; format: functional, Canis lupus familiaris; summary of the method: as §1
Canis familiaris [3] = experiment: Percentage change of the duration of action potential at 75% repolarization was measured before and after the administration at 10.0 ug/mL; format: functional, Canis lupus familiaris; summary of the method: as §1
Canis familiaris [4] = experiment: Concentration required for 50% inhibition of tachycardia induced by isoproterenol (0.5ug/mL, iv) in anesthetized dog; format: functional; details: Canis lupus familiaris, read-out: ID50 (the source's name)
Canis familiaris [5] = experiment: The prolongation effect of the atrial and ventricular effective refractory period was measured before and after the administration at 0.3 mg/kg
Canis familiaris [6] = experiment: The prolongation effect of the atrial and ventricular effective refractory period was measured before and after the administration at 0.1 mg/kg; format: functional, Canis lupus familiaris, Cardiac atrium; details: dose 1.0 mg/kg; in the assay text read “1.0 mg/kg” for “0.1 mg/kg”
Summary of the method: (§2)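 In vivo, mongrel dogs of either sex (7–13 kg), anesthetized with pentobarbital sodium 30 mg/kg iv. Left femoral artery cannulated for arterial pressure, femoral vein for drug dosing. Effective refractory period measured before and after administration.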

Canis familiaris [7] = experiment: The prolongation effect of the atrial and ventricular effective refractory period was measured before and after the administration at 0.3 mg/kg; format: functional, Canis lupus familiaris, Cardiac atrium; summary of the method: as §2
Canis familiaris [8] = experiment: The prolongation effect of the atrial and ventricular effective refractory period was measured before and after the administration at 3 mg/kg; format: functional, Canis lupus familiaris, Cardiac atrium; summary of the method: as §2
Canis familiaris [9] = experiment: The percentage change in the effective refractory period was measured before and after the administration at 0.1 mg/kg; format: functional, Canis lupus familiaris; details: dose 1.0 mg/kg; in the assay text read “1.0 mg/kg” for “0.1 mg/kg”; summary of the method: as §2
Canis familiaris [10] = experiment: The prolongation effect of the atrial and ventricular effective refractory period was measured before and after the administration at 1 mg/kg; format: functional, Canis lupus familiaris, Cardiac atrium; summary of the method: as §2
Canis familiaris [11] = experiment: The prolongation effect of the atrial and ventricular effective refractory period was measured before and after the administration at 1.0 mg/kg

Row | SMILES | APD75 (Canis familiaris [1]) [%] | APD75 (Canis familiaris [2]) [%] | APD75 (Canis familiaris [3]) [%] | also measured
1 | Cl.Cn1c(N2CCN(CCc3ccc([N+](=O)[O-])cc3)CC2)cc(=O)n(C)c1=O | 43 | – | – | –
2 | CNS(=O)(=O)c1ccc(OCCCN2CCN(c3cc(=O)n(C)c(=O)n3C)CC2)cc1.Cl | – | 0 | – | –
3 | Cn1c(NCCNCC(O)COc2ccccc2F)cc(=O)n(C)c1=O (centres undefined) | 4.1 | 8.3 | 15.6 | ED50 (Canis familiaris [4]): 0.003 mg/kg
4 | CS(=O)(=O)O.Cn1c(N2CCN(CCCOc3ccccc3)CC2)cc(=O)n(C)c1=O | 7 | 22 | – | ED50 (Canis familiaris [4]): > 5 mg/kg
5 | Cn1c(N2CCN(CCCc3ccc([N+](=O)[O-])cc3)CC2)cc(=O)n(C)c1=O.O=C(O)C(=O)O | 17 | 22 | 31 | ERP (Canis familiaris [5]): 14.3%
6 | Cl.Cn1c(N2CCN(CCCCc3ccc([N+](=O)[O-])cc3)CC2)cc(=O)n(C)c1=O | – | 17 | 25 | –
7 | Cl.Cn1c(N2CCN(CCCOc3ccc(NS(C)(=O)=O)cc3)CC2)cc(=O)n(C)c1=O | 1 | 3 | 10 | ERP (Canis familiaris [6]): 9.3%; ERP (Canis familiaris [7]): 7.1%; ERP (Canis familiaris [8]): 16.4%
8 | Cl.Cl.Cn1c(N2CCN(CCCOc3ccc([N+](=O)[O-])cc3)CC2)cc(=O)n(C)c1=O | 17 | 22 | 30 | ERP (Canis familiaris [9]): 15.8%
9 | CO.Cl.Cn1c(N2CCN(CCCOc3cccc([N+](=O)[O-])c3)CC2)cc(=O)n(C)c1=O | 15 | 34 | – | ERP (Canis familiaris [6]): 7%
10 | Cl.Cn1c(N2CCN(CCCOc3ccccc3[N+](=O)[O-])CC2)cc(=O)n(C)c1=O | – | 18 | 39 | ERP (Canis familiaris [9]): 6.8%
11 | Cn1c(N2CCN(Cc3ccc([N+](=O)[O-])cc3)CC2)cc(=O)n(C)c1=O.O=C(O)C(=O)O | 3 | 7 | 11 | ERP (Canis familiaris [7]): 0%; ERP (Canis familiaris [10]): 0%; ERP (Canis familiaris [8]): 7%
12 | Cl.Cl.Cn1c(N2CCN(CC(O)COc3ccccc3)CC2)cc(=O)n(C)c1=O (centres undefined) | 3.5 | 13.7 | – | ED50 (Canis familiaris [4]): > 5 mg/kg
13 | CCO.Cn1c(NCCNCC(O)COc2ccccc2)cc(=O)n(C)c1=O (centres undefined) | – | 6.9 | 10.1 | ED50 (Canis familiaris [4]): 0.01 mg/kg
14 | CSc1ccc(OCCCN2CCN(c3cc(=O)n(C)c(=O)n3C)CC2)cc1.Cl | 4 | 13 | 25 | ERP (Canis familiaris [7]): 0%; ERP (Canis familiaris [8]): 15.4%; ERP (Canis familiaris [11]): 7.7%
